Experimental data taken from paper PMC12238405 (Communications Biology, 2025).
Entries after “also recorded” stand apart in the source; their conditions may differ. Like-named read-outs stand apart in the source and are kept apart here.

Columns and labels:
THP-1 cells = assay: Macrophage; format: cell-based, human; settings: vs L. donovani DD8 intracellular amastigotes
[1] = tested on: Leishmania donovani promastigotes; settings: cited from earlier work
[2] = tested on: L. donovani DD8 promastigotes; assay: Selection of resistant parasites under increasing drug pressure; format: cell-based, Leishmania donovani
How it was run: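 DD8 promastigotes were cultured under gradually increasing concentrations of each drug, starting at a sublethal level, to select resistant strains. Resistance was confirmed with the promastigote viability assay.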

[3] = tested on: L. donovani MHOM/IN/80/DD8 intracellular amastigotes; assay: L. donovani MHOM/IN/80/DD8 intracellular amastigote assay; format: cell-based, Leishmania donovani; settings: for IC50: Leishmania donovani, THP-1, 96 h, read-out: IC50 (µM) [mean ± SD]
How it was run: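 THP-1 cells: 12,500/well, 25 ng/mL PMA, 24 h at 37 °C. PMA washed off; cells rested 48 h. Infected with metacyclic promastigotes from 7-day culture (host:parasite 1:2.5) for 24 h, then free parasites washed off. Test compound 80–0.004 μM (0.4% DMSO), 96 h. PFA fixation, SYBR green/CellMask stain. Infected cells normalized to 1 μM amphotericin B and 0.4% DMSO. Sigmoidal IC50, two independent experiments.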

[4] = tested on: L. donovani DD8 promastigotes; assay: Determination of the cidal action of compounds; format: cell-based, Leishmania donovani; settings: after 24 h incubation
How it was run: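 DD8 promastigotes from two cultures in separate M199 media (N = 2) seeded at 5 × 10^5 parasites/mL. Test compound added; cell numbers counted at each time point. Absence of cells at a concentration was scored as cidal.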

[5] = Distribution coefficient estimation using chromatography; format: physicochemical; settings: pH 7.4
How it was run: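 LogD estimated at pH 7.4 by gradient HPLC, correlating retention against standards of known partition coefficient.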

[6] = tested on: L. donovani DD8 promastigotes; assay: Time to kill assay; format: cell-based; settings: Leishmania donovani, read-out: IC50, time to kill, promastigotes
How it was run: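 Time-kill: DD8 promastigotes exposed to test compound for 24, 48, 72 or 96 h in the promastigote viability assay. 14-point concentration series from 40 µM top; IC50 calculated at each exposure time.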

[7] = tested on: L. infantum chagasi (MHOM/BR/1972/BH46); assay: In vivo L. infantum chagasi chronic hamster model, parasite load by qPCR; set-up: species or system golden hamsters (Mesocricetus auratus); settings: for average number of amastigotes in the liver / average number of amastigotes in the spleen: group average
[8] = tested on: miltefosine resistant L. donovani DD8 promastigotes; assay: Activity on miltefosine resistant parasites, promastigote assay; format: cell-based, Leishmania donovani
How it was run: (§1)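 Resistant DD8 promastigote lines were raised by culture under gradually increasing drug concentrations, starting sublethal. Resistant clones were then tested alongside the wild-type strain in the resazurin promastigote viability assay.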

HEK-293 cells = assay: HEK-293 resazurin viability assay; format: cell-based, human; settings: vs L. donovani DD8 intracellular amastigotes, 96 h incubation
[9] = tested on: L. donovani MHOM/SD/62/1S-CL2D, LdBOB intracellular amastigotes; assay: L. donovani MHOM/SD/62/1S-CL2D, LdBOB intracellular amastigote assay; format: cell-based, Leishmania donovani; settings: for IC50: Leishmania donovani, 72 h, read-out: IC50 (µM) [mean ± SD]; for fold difference in activity between L. donovani DD8 and LdBOB: intracellular amastigote 72 h assay; for Selectivity THP-1 cells: vs L. donovani LdBOB intracellular amastigotes, 72 h incubation
[10] = tested on: cytokines IL-10, IL-4, TGFβ, IFN-γ, IL-17 and TNFα; assay: Relative expression of cytokines by qPCR in hamster spleen and liver; format: in vivo, golden hamsters (Mesocricetus auratus); settings: for TGF-β expression: compared to untreated (UTG)
How it was run: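 Hamsters in chronic infection (~60 days) treated 10 consecutive days: vehicle (0.5% carboxymethyl cellulose, oral), GLU 50 mg/kg/day ip, or test compound. Spleen/liver RNA reverse-transcribed; TaqMan qPCR normalized to hamster microglobulin at equal cDNA input; water as negative control. Cycling: 50 °C 2 min, 95 °C 10 min, 40 × (95 °C 15 s, 60 °C 1 min).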

[11] = tested on: miltefosine resistant L. donovani DD8 intracellular amastigotes; assay: Activity on miltefosine resistant parasites, intracellular amastigote assay; format: cell-based, Leishmania donovani
How it was run: (§2)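 Drug-selected resistant DD8 promastigotes were used to infect PMA-differentiated THP-1 cells. Test compound activity was assessed in the intracellular amastigote assay and compared with the wild-type strain.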

[12] = tested on: amphotericin B resistant L. donovani DD8 intracellular amastigotes; assay: Activity on amphotericin B resistant parasites, intracellular amastigote assay; format: cell-based, Leishmania donovani
How it was run: as §2

[13] = tested on: L. infantum chagasi (MHOM/BR/1972/BH46); assay: Histopathological analysis of hamster liver and spleen; format: in vivo, golden hamsters (Mesocricetus auratus); settings: infected hamsters, 10 mg/kg/day oral
[14] = tested on: amphotericin B resistant L. donovani DD8 promastigotes; assay: Activity on amphotericin B resistant parasites, promastigote assay; format: cell-based, Leishmania donovani
How it was run: as §1

[15] = tested on: L. donovani DD8 intracellular amastigotes; assay: Time to kill assay; format: cell-based; settings: Leishmania donovani, 24 h, read-out: IC50, time to kill, intracellular amastigotes
How it was run: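 Intracellular L. donovani amastigotes were exposed to test compound for 24, 48 or 72 h, with amphotericin B and miltefosine as reference drugs. A 14-point concentration–response series started at 40 µM, and an IC50 was derived for each exposure time. Other conditions followed the paper's intracellular amastigote assay.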

[16] = tested on: L. tropica, L. aethiopica, L. mexicana, L. panamensis and L. donovani; settings: read-out: EC50 values obtained for miltefosine; varied between species; cited from earlier work
L. donovani = settings: read-out: mean IC50; L. donovani DD8; cited from earlier work
[17] = L. donovani DD8 intracellular amastigote assay (96 h)
[18] = BZ1, BZ1-I 10 mg/kg/day oral, GLU 50 mg/kg/day i.p.
[19] = BZ1, BZ1-I 10 mg/kg/day oral, GLU 50 mg/kg/day i.p., 10 days

Compound	Selectivity THP-1 cells (THP-1 cells; 96 h incubation)	concentration withstood by resistant clones ([2]; after 428 days) [µM]	IC50 [3] [µM]	concentration at which no viable promastigotes were observed [4] [µM]	Selectivity THP-1 cells (THP-1 cells; 72 h incubation)	IC50 ([6]; 24 h) [µM]	IC50 ([6]; 48 h) [µM]	parasite burden reduction in spleen [7, 18] [%]	average number of amastigotes in the liver [7, 19] [g⁻¹]	average number of amastigotes in the spleen [7, 19] [g⁻¹]	activity against miltefosine resistant strain compared to wild-type [8]	Selectivity HEK-293 cells (HEK-293 cells)	IC50 [9] [µM]	fold difference in activity between L. donovani DD8 and LdBOB [9] [fold]	Selectivity THP-1 cells [9]	TGF-β expression [10]	activity against miltefosine resistant strain compared to wild-type [11]	activity against amphotericin B resistant strain compared to wild-type [12]	histopathological findings, liver [13]	histopathological findings, spleen [13]	other results
C[C@@H]1[C@H](O)[C@@H](C)/C=C/C=C/C=C/C=C/C=C/C=C/C=C/[C@H](O[C@@H]2O[C@H](C)[C@@H](O)[C@H](N)[C@@H]2O)C[C@@H]2O[C@](O)(C[C@@H](O)C[C@@H](O)[C@H](O)CC[C@@H](O)C[C@@H](O)CC(=O)O[C@H]1C)C[C@H](O)[C@H]2C(=O)O [Amphotericin B, reference compound]	10.24	0.42	0.2 ± 0.02	0.33																	resistance generated [1]: 20 fold
CCOc1ccc(Nc2c3c(nc4ccccc24)CCC3)cc1 [BZ1, N-(4-Ethoxyphenyl)-2,3-dihydro-1H-cyclopenta[b]quinolin-9-amine]	>33.89	11	0.59 ± 0.13	6.66	>25.64	4.31 ± 0.22	2.37 ± 0.74	98.56	3020	25400	no significant difference	> 33	4.4 ± 0.12	5	>11.76	significantly downregulated; also recorded: decreased expression of TGF-β	no significant difference	no significant difference	inflammatory nodules in the hepatic parenchyma, lymph histiocytic inflammatory infiltrate in the portal space forming nodules	increase of macrophages in the red pulp forming nodular aggregates and granulomas	chromatographic logD [5]: 5; fold greater activity than miltefosine [3, 17]: 5 fold; fold lower in vitro activity than amphotericin B [3, 17]: ~ 3 fold; in vivo toxicity in the hamster VL model ([7]; 10 mg/kg/day oral, 10 days): does not exhibit in vivo toxicity; TNF-α expression ([10]; compared to GLU and untreated, liver and spleen samples): significant downregulation; IL-4 expression ([10]; compared to untreated, spleen and liver samples): significantly downregulated; IL-17 expression ([10]; liver samples, compared to GLU): significant downregulation; activity against amphotericin B resistant strain compared to wild-type [14]: no significant difference
c1ccc(Oc2ccc(Nc3c4c(nc5ccccc35)CCC4)cc2)cc1 [BZ1-I, N-(4-phenoxyphenyl)-1H,2H,3H-cyclopenta[b]quinolin-9-amine]	>49.12		0.4 ± 0.38	1.66	>44.44	3.08 ± 1.11	0.69 ± 0.35	99.95	120	162	no significant difference	>24.11	4.26 ± 0.24	10	>11.49	decreased expression of TGF-β	no significant difference	no significant difference	mild inflammatory infiltrate in the portal space and nodules in the parenchyma with the presence of giant cells	evident increase in macrophages in the red pulp with the formation of nodules	concentration withstood by resistant clones ([2]; after 210 days): 5.5 µM; fold greater activity compared to the GLU treatment group ([7]; 10 mg/kg/day oral vs GLU 50 mg/kg/day i.p.): ~ 21 fold; activity against amphotericin B resistant strain compared to wild-type [14]: no significant difference; IC50 [15]: 4.84 ± 0.83 µM
CCCCCCCCCCCCCCCCOP(=O)([O-])OCC[N+](C)(C)C [Miltefosine, miltefosine, reference compound]	>7.87	40	2.54 ± 0.57	6.66								15.66									EC50 [16]: 2.63 to 10.6 µM; Selectivity THP-1 cells (THP-1 cells; 96 h incubation, listed as miltefosine): 7.87
NC[C@@H]1O[C@H](O[C@H]2[C@@H](O)[C@H](O[C@@H]3[C@@H](O)[C@H](N)C[C@H](N)[C@H]3O[C@H]3O[C@H](CO)[C@@H](O)[C@H](O)[C@H]3N)O[C@@H]2CO)[C@H](N)[C@@H](O)[C@@H]1O [Paromomycin]																					IC50 (L. donovani): 158 to 166 µM
Meglumine Antimoniate [reference compound]								99.21	2530	12200											parasite burden reduction in liver [7, 18]: 98.79%; INF-γ expression ([10]; spleen samples): significant difference; also recorded: increased INF-γ (Th1) expression
